The values that follow come from BindingDB's records for doi:10.1021/acsmedchemlett.0c00544 (Peking University Health Science Center, 2021).

pIC50: −log10 of the molar value.

The target of test [1] is T1, Signal transducer and activator of transcription 3 (Homo sapiens, UniProt P40763). Kind of test: Inhibition of IL-6 induced STAT3 transcriptional activity in human HEK-Blue IL-6 cells assessed as secreted embryonic alkaline phosphatase reporter gene expression measured after 20 hrs by microplate reader. Summed up: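 HEK-Blue IL-6 reporter cells were treated for 20 h. IL-6/JAK/STAT3 pathway activity was quantified from secreted SEAP using a detection reagent, with parallel MTT viability. Values are averages of three independent experiments.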
T1 sequence (P40763 whole entry): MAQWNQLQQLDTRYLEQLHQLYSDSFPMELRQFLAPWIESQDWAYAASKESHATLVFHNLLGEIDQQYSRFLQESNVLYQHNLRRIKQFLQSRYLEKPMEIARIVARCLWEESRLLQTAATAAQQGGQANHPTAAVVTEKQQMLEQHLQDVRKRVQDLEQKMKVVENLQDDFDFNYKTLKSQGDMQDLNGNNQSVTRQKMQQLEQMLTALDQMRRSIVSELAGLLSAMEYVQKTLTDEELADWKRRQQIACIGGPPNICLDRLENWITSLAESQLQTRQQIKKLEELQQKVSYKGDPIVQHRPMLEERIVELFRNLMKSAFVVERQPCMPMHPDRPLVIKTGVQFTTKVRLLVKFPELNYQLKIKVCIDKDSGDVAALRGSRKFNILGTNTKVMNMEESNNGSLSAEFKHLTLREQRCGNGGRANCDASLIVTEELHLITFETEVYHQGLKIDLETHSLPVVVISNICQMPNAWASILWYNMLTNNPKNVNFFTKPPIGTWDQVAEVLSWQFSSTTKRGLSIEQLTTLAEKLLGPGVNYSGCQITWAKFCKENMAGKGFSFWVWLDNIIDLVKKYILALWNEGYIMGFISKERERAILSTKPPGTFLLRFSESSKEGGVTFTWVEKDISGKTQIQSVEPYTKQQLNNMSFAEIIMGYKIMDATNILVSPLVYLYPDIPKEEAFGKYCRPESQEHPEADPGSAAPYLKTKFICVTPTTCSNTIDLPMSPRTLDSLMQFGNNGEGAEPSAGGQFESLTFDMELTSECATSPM

Test [2] has as its target T1, Signal transducer and activator of transcription 3. Put plainly: Inhibition of IL-6 induced STAT3 transcriptional activity in human HEK-Blue IL-6 cells assessed as secreted embryonic alkaline phosphatase reporter gene expression by microplate reader. The essentials: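 HEK-Blue IL-6 reporter cells were treated for 20 h, and STAT3 pathway activity was quantified from secreted SEAP using a detection reagent. […] Values are averages of three independent experiments.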
(In general: A reporter such as luciferase makes a cellular process visible.)

What is called pIC50 is the IC50 on a negative log10 scale, so that one unit is a factor of ten. `CC(=O)Oc1ccccc1C(=O)Nc1ncc([N+](=O)[O-])s1` [Alinia]: the values for the negative logarithm of the IC50 (pIC50) in test [1] and in test [2] were 5.01 and 5.00, respectively.

With `C[C@H](NC(=O)/C(C#N)=C/c1cccc(Br)n1)c1ccccc1` [Wp 1066], the figures for the pIC50 in test [1] and in test [2] were 5.60 and 5.75, respectively.
